Experimental data from ChEMBL document CHEMBL1139471, “Antitumor polycyclic acridines. 17. Synthesis and pharmaceutical profiles of pentacyclic acridinium salts designed to destabilize telomeric integrity” (J Med Chem, 2005).

Tests used:
[1] = Selectivity index, ratio of mean GI50 for NCI60 cell panel to IC50 for telomerase; type: functional, Homo sapiens
Method in brief: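 Selectivity index calculated as mean GI50 (NCI 60 panel, 2-day exposure) divided by the telomerase IC50 from the TRAP assay.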

[2] = Inhibition of telomerase by TRAP assay; parameters: species or system Homo sapiens
[3] = Metabolic stability in Sprague-Dawley rat liver microsomes assessed as drug remaining after 4 hrs
[4] = Stability in RPMI tissue culture medium at 37 degC after 72 hrs; type: ADME
Method in brief: (§1)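 Drug at 10 μM in RPMI containing 10% FBS without cells, held at 37 °C up to 72 h. Monitored by absorbance at λmax and spectrum shape, and by HPLC of aliquots for loss of parent and appearance of new peaks. LC-MS run on the 72 h sample.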

[5] = Stability in RPMI tissue culture medium at 37 degC incubated with human MCF7 cells at 0.5 uM after 72 hrs; type: ADME, cell-based; conditions: read-out: Stability
Method in brief: (§2)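 A549 or MCF-7 cells seeded at 5 × 10^5 per flask and attached overnight in RPMI with 10% serum at 37 °C. Medium then replaced with medium containing 0.5 μM drug. Medium sampled in triplicate at 0, 24, 48 and 72 h, deproteinized with acetonitrile. Isocratic C18 HPLC, fluorescence detection ex 483/em 543 nm. Drug peak height given as % of time zero; mean and SD of two flasks.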

[6] = Growth inhibition of NCI60 cell panel; type: functional; conditions: Homo sapiens
Method in brief: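 NCI 60 human tumor cell panel with a 2-day drug exposure; mean GI50 reported.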

[7] = Aqueous solubility at 25 degC; type: physicochemical; conditions: water
Liver microsomes = assay: Metabolic stability in Sprague-Dawley rat liver microsomes at 2 uM after 4 hrs; type: ADME, Microsome
Method in brief: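 Pooled male Sprague-Dawley rat liver microsomes (0.5 mg/mL protein) in 100 mM potassium phosphate pH 7.4 with 5 mM MgCl2 and 1 mM NADPH. Drug at 2 μM final, diluted from a DMSO stock, incubated 4 h at 37 °C. Stopped with cold acetonitrile, then reverse-phase C18 HPLC of the parent peak. Controls: P450-null human lymphoblast microsomes for protein binding; DF 203 for microsomal activity.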

[8] = Stability in RPMI tissue culture medium at 37 degC at 10 uM after 72 hrs; type: ADME; method in brief: as §1
A549 = assay: Stability in RPMI tissue culture medium at 37 degC incubated with human A549 cells at 0.5 uM after 72 hrs; type: ADME, cell-based; conditions: a549, 72 h; method in brief: as §2

SMILES	IC50 [2] [µM]	Selectivity index [1]	GI50 [6] [µM]	further results
CC(=O)Nc1ccc2c3cccc4c3c([n+](C)c2c1)-c1ccccc1N4C.[I-]	0.38	31.6	12	remaining at 4 h [3]: 69%; Stability [4]: Stable; remaining at 72 h, 0.5 µM [5]: 43%
CN1c2ccccc2-c2c3c1cc(/C=C/C(=O)N1CCOCC1)cc3c1cc(Cl)ccc1[n+]2C	–	–	12	–
COS(=O)(=O)[O-].Cc1ccc2c(c1)-c1c3c(cc(C)cc3c3cc(C)ccc3[n+]1C)N2C	0.25	1.8	0.41	–
COC(=O)CCc1ccc2c(c1)c1cccc3c1c([n+]2C)-c1ccccc1N3C	3.02	–	–	–
COc1cc2c3c([n+](C)c4ccccc4c3c1)-c1ccc(/C=C/C(=O)N3CCN(C(C)=O)CC3)cc1N2C	–	–	93.3	–
CC(=O)OCCCc1cc2c3c([n+](C)c4ccc(/C=C/C(=O)N5CCOCC5)cc4c3c1)-c1ccccc1N2C.[I-]	0.38	72.4	27.5	Activity [8]: Not Active; Activity (A549): Not Active
COC(=O)/C=C/c1ccc2c(c1)c1cccc3c1c([n+]2C)-c1ccccc1N3C	0.2	–	–	–
COc1cc2c3c([n+](C)c4ccc(/C=C/C(=O)N5CCOCC5)cc4c3c1)-c1ccccc1N2C	–	–	9.33	–

More lines, main results first:

IC50 [2] [µM]	SMILES	Selectivity index [1]	GI50 [6] [µM]	further results
> 1	COC(=O)/C=C/c1ccc2c(c1)N(C)c1cc(OC)cc3c1c-2[n+](C)c1ccccc31	–	4.58	–
0.33	COS(=O)(=O)[O-].Cc1cc2c3c([n+](C)c4ccc(F)cc4c3c1)-c1cc(F)ccc1N2C	40	13.2	remaining at 4 h [3]: 81%; solubility [7]: 5000 µM; Stability [4]: Stable
2.3	CC(=O)OCCCc1ccc2c(c1)N(C)c1cc(CCCOC(C)=O)cc3c1c-2[n+](C)c1ccccc31.[I-]	1.45	3.31	–
2.18	COc1cc2c3c([n+](C)c4ccccc4c3c1)-c1ccc(/C=C/C(=O)N3CCOCC3)cc1N2C.[I-]	2	43.7	–
3.22	CC(=O)OCCCc1cc2c3c([n+](C)c4ccc(CCCOC(C)=O)cc4c3c1)-c1ccccc1N2C.[I-]	1.2	3.8	–
0.38	CN1c2ccccc2-c2c3c1cccc3c1ccccc1[n+]2C.[I-]	3.4	1.29	–
0.37	CN1c2ccccc2-c2c3c1cccc3c1cc(/C=C/C(=O)N3CCOCC3)ccc1[n+]2C.[I-]	183	68	solubility [7]: 1000 µM; Stability [4]: Stable; Activity (Liver microsomes): 66%
